Converted amounts (≈) assume the structure as drawn.
Key:
Format in all cases: functional
[1] = test system: FM3A; experiment: Inhibitory activity against FM3A TK- cell line; conditions: Mus musculus, read-out: ID50 (the source's name)
How it was run: (§1)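 Tumour cells, (5-7.5) × 10^4 per well in growth medium, exposed to varying compound concentrations and allowed to proliferate 48 or 72 h at 37 °C in humidified CO2 atmosphere; cell counts by Coulter counter; value is 50% inhibitory dose. FM3A TK- and TK-/HSV-2 TK+ lines derived from FM3A/0 and grown in the same medium.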

[2] = test system: FM3A; experiment: Inhibitory activity against FM3A/0 cell line; conditions: Mus musculus, read-out: ID50 (the source's name); how it was run: as §1
[3] = test system: FM3A; experiment: Inhibitory activity against FM3A TK-/HSV-2 TK+ cell line; conditions: Mus musculus, […] TK-/HSV-2 TK+; read-out: ID50 (the source's name); how it was run: as §1
[4] = test system: L1210; experiment: Inhibitory activity against L1210 cell line; conditions: Mus musculus, read-out: ID50 (the source's name); how it was run: as §1
[5] = test system: MOLT-4F; experiment: Inhibitory activity against Molt/4F cell line; conditions: Homo sapiens, read-out: ID50 (the source's name); how it was run: as §1
[6] = test system: Raji; experiment: Inhibitory activity against Raji cell line; conditions: Homo sapiens, read-out: ID50 (the source's name); how it was run: as §1
[7] = Antiviral Activity against herpes simplex virus-1 (F) in rabbit kidney cell; conditions: Oryctolagus cuniculus
[8] = Antiviral Activity against herpes simplex virus-1 (KOS) in rabbit kidney cell; conditions: Oryctolagus cuniculus
[9] = Antiviral Activity against herpes simplex virus-1 (McIntyre) in rabbit kidney cell; conditions: Oryctolagus cuniculus
[10] = Antiviral Activity against herpes simplex virus-1 TK- B2006 in rabbit kidney cell; conditions: Oryctolagus cuniculus
[11] = Antiviral Activity against herpes simplex virus-1 TK- VMW 1837 in rabbit kidney cell; conditions: Oryctolagus cuniculus
[12] = Antiviral Activity against herpes simplex virus-2 (G) in rabbit kidney cell; conditions: Oryctolagus cuniculus
[13] = Antiviral Activity against herpes simplex virus-2 (Lyons) in rabbit kidney cell; conditions: Oryctolagus cuniculus
[14] = Antiviral Activity against vaccinia virus in rabbit kidney cell; conditions: Oryctolagus cuniculus
[15] = Antiviral Activity against vesicular stomatitis virus in rabbit kidney cell; conditions: Oryctolagus cuniculus
[16] = Antiviral Activity against herpes simplex virus-2 (196) in rabbit kidney cell; conditions: Oryctolagus cuniculus
[17] = test system: Mus musculus; experiment: Tested for the appearance of skin lesions or paralysis of the legs after 39 days when administered intraperitoneally at 100 mg/kg per day; conditions: route intraperitoneal
How it was run: (§2)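 Athymic nu/nu mice, 25-30 days old, 15-20 g, inoculated intracutaneously in lumbosacral area with TK- HSV-1 VMW 1837, 10^5 CCID50 in 50 μL; intraperitoneal dosing 100 mg/kg per day, twice daily for 5 days from infection, in carboxymethylcellulose or water. Mean day of lesions/hind-leg paralysis and mean survival recorded over 39 days; survivors counted as 39-day.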

[18] = test system: Mus musculus; experiment: Tested for the appearance of skin lesions or paralysis of the legs after 52 days when applied topically at 10% after 52 days
How it was run: (§3)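 Athymic nu/nu mice, 25-30 days old, 15-20 g, inoculated intracutaneously in lumbosacral area with TK- HSV-1 VMW 1837, 10^5 CCID50 in 50 μL; topical 10% (v/v in DMSO) applied four times daily for 5 days from infection; DMSO placebo. Mean day of lesions/hind-leg paralysis and survival followed 52 days; survivors counted as 52-day.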

[19] = test system: Mus musculus; experiment: Compound was evaluated in nu/nu mice infected with TK- HSV-1 (VMW-1837) to increase the mean survival time when administered intraperitoneally at 100 mg/kg per day after 39 days; conditions: route intraperitoneal; how it was run: as §2
[20] = test system: Mus musculus; experiment: Compound was evaluated in nu/nu mice infected with TK- HSV-1 (VMW-1837) to increase the mean survival time when applied topically at 10% after 52 days; how it was run: as §3

Structure (SMILES) | IC50 [1] [µg/mL] | IC50 [2] [µg/mL] | IC50 [3] [µg/mL] | IC50 [4] [µg/mL] | IC50 [5] [µg/mL] | IC50 [6] [µg/mL] | MIC [7] [µg/mL] | MIC [8] [µg/mL] | MIC [9] [µg/mL] | MIC [10] [µg/mL] | MIC [11] [µg/mL] | MIC [12] [µg/mL] | MIC [13] [µg/mL] | MIC [14] [µg/mL] | MIC [15] [µg/mL] | MIC [16] [µg/mL] | Activity [17] | Activity [18] | Mean survival time [19] [days] | Mean survival time [20] [days]
CN1CCOP1(=O)OC[C@H]1O[C@@H](n2cc(/C=C/Br)c(=O)[nH]c2=O)C[C@@H]1O (stereo partly specified) | 1.3 (≈ 2.87 µM) | 48 (≈ 106 µM) | 0.0008 (≈ 0.00177 µM) | 90 (≈ 199 µM) | > 100 | > 100 | 0.07 (≈ 0.155 µM) | 0.02 (≈ 0.0442 µM) | 0.04 (≈ 0.0885 µM) | > 400 | > 400 | 10 (≈ 22.1 µM) | 200 (≈ 442 µM) | 20 (≈ 44.2 µM) | > 400 | > 400 |  |  |  | 
CN1CC(CC2SCCCS2)OP1(=O)OC[C@H]1O[C@@H](n2cc(/C=C/Br)c(=O)[nH]c2=O)C[C@@H]1O (stereo partly specified) | 32 (≈ 54.8 µM) | 48 (≈ 82.1 µM) | 0.018 (≈ 0.0308 µM) | > 100 | > 100 | > 100 | 150 (≈ 257 µM) | 200 (≈ 342 µM) | > 200 | 150 (≈ 257 µM) | 300 (≈ 513 µM) | 150 (≈ 257 µM) | > 200 | 200 (≈ 342 µM) | > 200 | > 200 |  |  |  | 
COC(CC1CN(C)P(=O)(OC[C@H]2O[C@@H](n3cc(/C=C/Br)c(=O)[nH]c3=O)C[C@@H]2O)O1)Sc1ccccc1 (stereo partly specified) | 12.4 (≈ 20.1 µM) | 82 (≈ 133 µM) | 0.003 (≈ 0.00485 µM) | > 100 | > 100 | > 100 | 0.1 (≈ 0.162 µM) | 0.1 (≈ 0.162 µM) | 0.4 (≈ 0.647 µM) | > 400 | > 400 | > 400 | > 400 | ≥ 400 | > 400 | > 400 |  |  |  | 
CN1CCOP1(=O)OCCOCn1cnc2c(O)nc(N)nc21 (stereo unspecified) |  | > 100 |  | > 100 | > 100 | > 100 |  | 0.2 (≈ 0.581 µM) |  |  |  | 0.2 (≈ 0.581 µM) |  | 400 (≈ 1160 µM) | > 400 |  |  |  |  | 
Nc1nc2c(ncn2COCCO)c(=O)[nH]1 [ACYCLOVIR] | 0.62 (≈ 2.75 µM) | 17 (≈ 75.5 µM) | 0.0009 (≈ 0.004 µM) | 41 (≈ 182 µM) | > 100 | > 100 | 0.1 (≈ 0.444 µM) | 0.2 (≈ 0.888 µM) | 0.2 (≈ 0.888 µM) | 20 (≈ 88.8 µM) | 10 (≈ 44.4 µM) | 0.02 (≈ 0.0888 µM) | 0.1 (≈ 0.444 µM) | 150 (≈ 666 µM) | > 400 | 0.07 (≈ 0.311 µM) | 17.2 | 40.8 | 30.4 | 46.2
O=c1[nH]c(=O)n([C@H]2C[C@H](O)[C@@H](CO)O2)cc1/C=C/Br [BRIVUDINE] | 0.31 (≈ 0.931 µM) | 9.4 (≈ 28.2 µM) | 0.0005 (≈ 0.0015 µM) | 22 (≈ 66 µM) | > 100 | 73 (≈ 219 µM) | 0.01 (≈ 0.03 µM) | 0.02 (≈ 0.06 µM) | 0.01 (≈ 0.03 µM) | 100 (≈ 300 µM) | 300 (≈ 901 µM) | 2 (≈ 6 µM) | 20 (≈ 60 µM) | 7 (≈ 21 µM) | > 400 | 100 (≈ 300 µM) | 10.2 | 8.2 | 33.8 | 39.6

Reference: ChEMBL document CHEMBL1124895, “Synthesis and biological evaluation of some cyclic phosphoramidate nucleoside derivatives” (1990)
